This is an account of results in PubChem BioAssay AID602213 (Southern Research Specialized Biocontainment Screening …, 2012).

The source made the active and inactive calls.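 Rule for the calls: active = inhibition of 30% or more at any tested concentration; inactive = the rest.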

This assay concerns the target M1-family alanyl aminopeptidase PfA-M1 (Plasmodium falciparum 3D7). As to the kind of experiment: PfM1AAP aminopeptidase inhibitors, dose response, biochemical, QFRET, H-Leu-NHMec substrate, set 2 (AID 602213). The following applies: recombinant PfM1AAP, H-Leu-NHMec fluorogenic cleavage; for inhibition: at 100 µM (top of the series). In short, it runs like this: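 Material: Purified recombinant PfM1AAP, an M1-family alanyl aminopeptidase of Plasmodium falciparum | Technique: Fluorescence at 370/460 nm | Times: 90 min reaction at room temperature | Medium: Tris buffer pH 7.5, CoCl2, 2% DMSO | Compound dosing: 10 concentrations, 0.2–100 µM, 1:2 steps | Also added: H-Leu-NHMec fluorogenic peptide substrate, 0.1 mM final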

Usually IC50 stands for the concentration at which inhibition is half-maximal. Consider `O=C(NCc1ccc2c(c1)OCO2)C1CCN(S(=O)(=O)c2ccc(Br)s2)CC1`, for which the half-inhibitory concentration (IC50) was 1.54 µM. For `O=C(NCc1ccc(Cl)cc1)C1CCN(S(=O)(=O)c2ccc(Br)s2)CC1`, the IC50 was 14.6 µM. With `CC[C@H](C)[C@H](NC(=O)c1ccc(C(C)(C)C)cc1)C(=O)NCc1ccc(Cl)cc1`, the inhibition entry is “inactive”. As to `O=C(NCc1ccc(F)cc1)C1CCN(S(=O)(=O)c2ccc(Br)s2)CC1`, the IC50 is 5.05 µM. With `CC[C@H](C)[C@H](NS(=O)(=O)c1ccc(Br)s1)C(=O)NCc1ccc2c(c1)OCO2`, the inhibition entry is “inactive”. Take `CC[C@H](C)[C@H](NC(=O)c1ccc(C(C)(C)C)cc1)C(=O)NCc1ccc2c(c1)OCO2`: the inhibition result is “inactive”. For `CC[C@H](C)[C@H](NS(=O)(=O)c1ccc(Br)s1)C(=O)NCc1ccc(Cl)cc1`, the inhibition entry is “inactive”.

In the case of `O=C(NCc1ccccc1)C1CCN(S(=O)(=O)c2ccc(Br)s2)CC1`, the IC50 is 2.26 µM.
